The source of these data is ChEMBL document CHEMBL4725360, “Optimization of Acetazolamide-Based Scaffold as Potent Inhibitors of Vancomycin-Resistant Enterococcus” (J Med Chem, 2020).

≈ marks a conversion by molar mass, not a printed value. Calls of active or inactive are those of the source. The rule behind the calls is not given here. A value given as a limit tells only on which side of the number the result lay.

The subject of data set [1] is Enterococcus faecium. The data set is described as follows: Inhibition of carbonic anhydrase in Enterococcus faecium ATCC 700221 assessed as antibacterial activity incubated for 18 to 20 hrs in presence of ambient air by CLSI protocol based broth microdilution assay. As to conditions: time hrs 18-20. In short, it runs like this: (§1)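 CLSI broth microdilution: inoculum about 5 × 10⁵ CFU/mL in trypticase soy broth with serial dilutions of agents. Paired plates incubated at 37 °C for 18–20 h, one set in ambient air ("normal"), the other under 5% CO₂. MIC is the lowest concentration completely inhibiting visible growth.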
(In general: Dilution methods test growth across graded concentrations, often in twofold steps.)

Data set [2] has as its system Enterococcus faecium. The data set is described as follows: Inhibition of carbonic anhydrase in Enterococcus faecium ATCC 700221 assessed as antibacterial activity incubated for 18 to 20 hrs in presence of 5% CO2 by CLSI protocol based broth microdilution assay. Particulars: time hrs 18-20. In short, it runs like this:
as §1

Data set [3] deals with Enterococcus faecium. The data set is described as follows: Antibacterial activity against Enterococcus faecium HM965 incubated for 18 to 20 hrs under aerobic condition by CLSI protocol based broth microdilution assay. The data set is classed as functional. As to conditions: time hrs 18-20. In short, it runs like this:
(§2)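 Broth microdilution per CLSI. Strains grown aerobically overnight on trypticase soy agar at 37 °C. Inoculum set to 0.5 McFarland, diluted in trypticase soy broth to about 5 × 10⁵ CFU/mL. Agents serially diluted, plates incubated aerobically at 37 °C for 18–20 h. MIC is the lowest concentration with no visible growth. Compound stocks 10 mg/mL in DMSO.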

Data set [4] has as its system Enterococcus faecium. The data set is described as follows: Antibacterial activity against Enterococcus faecium NR-31971 incubated for 18 to 20 hrs under aerobic condition by CLSI protocol based broth microdilution assay. As to conditions: time hrs 18-20. The data set is classed as functional. In short, it runs like this: as §2
Data set [5] has as its system Enterococcus faecium. The data set is described as follows: Antibacterial activity against Enterococcus faecium NR-31916 incubated for 18 to 20 hrs under aerobic condition by CLSI protocol based broth microdilution assay. As to conditions: time hrs 18-20. In kind it is functional. In short, it runs like this: as §2
Data set [6] deals with Enterococcus faecium. The data set is described as follows: Antibacterial activity against Enterococcus faecium NR-32065 incubated for 18 to 20 hrs under aerobic condition by CLSI protocol based broth microdilution assay. The data set is classed as functional. As to conditions: time hrs 18-20. The essentials: as §2
Data set [7] relates to Enterococcus faecium. The data set is described as follows: Antibacterial activity against Enterococcus faecium HM968 incubated for 18 to 20 hrs under aerobic condition by CLSI protocol based broth microdilution assay. In kind it is functional. Particulars: time hrs 18-20. The essentials:
as §2

Data set [8] concerns Enterococcus faecium. The data set is described as follows: Antibacterial activity against Enterococcus faecium NR-28978 incubated for 18 to 20 hrs under aerobic condition by CLSI protocol based broth microdilution assay. In kind it is functional. Particulars: time hrs 18-20. In short, it runs like this:
as §2

Data set [9] relates to Enterococcus faecium. The data set is described as follows: Antibacterial activity against Enterococcus faecium NR-31903 incubated for 18 to 20 hrs under aerobic condition by CLSI protocol based broth microdilution assay. In kind it is functional. As to conditions: time hrs 18-20. The essentials:
as §2

The subject of data set [10] is Enterococcus faecium. The data set is described as follows: Antibacterial activity against Enterococcus faecium NR-31972 incubated for 18 to 20 hrs under aerobic condition by CLSI protocol based broth microdilution assay. As to conditions: time hrs 18-20. In kind it is functional. The essentials: as §2
In data set [11] the test system is Enterococcus faecium. The data set is described as follows: Antibacterial activity against Enterococcus faecium NR-31914 incubated for 18 to 20 hrs under aerobic condition by CLSI protocol based broth microdilution assay. The data set is classed as functional. Particulars: time hrs 18-20. The essentials:
as §2

In data set [12] the test system is Enterococcus faecalis. The data set is described as follows: Antibacterial activity against Enterococcus faecalis HM-335 incubated for 18 to 20 hrs under aerobic condition by CLSI protocol based broth microdilution assay. In kind it is functional. Particulars: time hrs 18-20. The essentials:
as §2

The test system of data set [13] is Enterococcus faecium. The data set is described as follows: Antibacterial activity against Enterococcus faecium NR-32052 incubated for 18 to 20 hrs under aerobic condition by CLSI protocol based broth microdilution assay. As to conditions: time hrs 18-20. In kind it is functional. The essentials: as §2
Data set [14] in a line: Cytotoxicity against human Caco2 cells incubated for 2 hrs by MTS assay. The data set is classed as cell-based. Particulars: Caco-2 cells. In short, it runs like this:
(§3)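 Caco-2 cells maintained in DMEM with 10% FBS, non-essential amino acids and penicillin-streptomycin at 37 °C, 5% CO₂. Compound exposure for 2 h in serum-free medium at several concentrations; DMSO-matched controls. Viability expressed relative to DMSO controls (mean ± SD), and CC₅₀ derived.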
In general terms: Formazan colour is commonly taken as a measure of viable cells.

For a further data set, the system named is Caco-2. The data set is described as follows: Cytotoxicity against human Caco2 cells at 128 ug/ml incubated for 2 hrs by MTS assay. In kind it is cell-based. Particulars: caco-2, 2 h, dose 128 µg/ml. In short, it runs like this:
as §3

The test system of data set [15] is Enterococcus faecalis. The data set is described as follows: Antibacterial activity against Enterococcus faecalis HM-334 incubated for 18 to 20 hrs under aerobic condition by CLSI protocol based broth microdilution assay. In kind it is functional. As to conditions: time hrs 18-20. The essentials:
as §2

Data set [16] relates to Enterococcus faecalis. The data set is described as follows: Antibacterial activity against Enterococcus faecalis NR-31975 incubated for 18 to 20 hrs under aerobic condition by CLSI protocol based broth microdilution assay. In kind it is functional, organism-based. As to conditions: time hrs 18-20. In short, it runs like this: as §2
The subject of data set [17] is Enterococcus faecalis. The data set is described as follows: Antibacterial activity against Enterococcus faecalis NR-31970 incubated for 18 to 20 hrs under aerobic condition by CLSI protocol based broth microdilution assay. As to conditions: time hrs 18-20. In kind it is functional, organism-based. The essentials:
as §2

A word on the MIC: it is the lowest concentration that inhibits growth of the organism. A low value points to inhibition by little substance. One may read the CC50 as the concentration that lowers cell viability or growth by half. Lower therefore signals greater toxicity to the cells.

Take `CCC(=O)Nc1nnc(S(N)(=O)=O)s1` [PROPAZOLAMIDE]: the inhibition result in the data set on Enterococcus faecium [1] is “Active”. The inhibition entry with Enterococcus faecium [2] is “inactive”. In the data set on Enterococcus faecium [3], inhibition of growth (MIC) required 1 µg/mL (≈ 4.23 µM).
In turn, `CC1CCC(C(=O)Nc2nnc(S(N)(=O)=O)s2)CC1` (stereo unspecified) came in with an MIC against Enterococcus faecium [3] of 0.25 µg/mL (≈ 0.821 µM).
In turn, `NS(=O)(=O)c1nnc(NCC2CCCCC2)s1` returned an MIC against Enterococcus faecium [3] above 64 µg/mL.
On to `CN[C@H](CC(C)C)C(=O)N[C@H]1C(=O)N[C@@H](CC(N)=O)C(=O)N[C@H]2C(=O)N[C@H]3C(=O)N[C@H](C(=O)N[C@H](C(=O)O)c4cc(O)cc(O)c4-c4cc3ccc4O)[C@H](O)c3ccc(c(Cl)c3)Oc3cc2cc(c3O[C@@H]2O[C@H](CO)[C@@H](O)[C@H](O)[C@H]2O[C@H]2C[C@](C)(N)[C@H](O)[C@H](C)O2)Oc2ccc(cc2Cl)[C@H]1O` [VANCOMYCIN], for which the MIC was 64 µg/mL (≈ 44.2 µM) in the data set on Enterococcus faecium [4]; above 64 µg/mL in the data set on Enterococcus faecium [5]; 64 µg/mL (≈ 44.2 µM) against Enterococcus faecium [6]; 64 µg/mL (≈ 44.2 µM) with Enterococcus faecium [7]; 32 µg/mL (≈ 22.1 µM) in the data set on Enterococcus faecium [8]; above 64 µg/mL against Enterococcus faecium [9]. The minimal inhibitory concentration (MIC) was above 64 µg/mL in the data set with Enterococcus faecium [10], 64 µg/mL (≈ 44.2 µM) against Enterococcus faecium [11], above 64 µg/mL against Enterococcus faecalis [12] and 64 µg/mL (≈ 44.2 µM) in the data set on Enterococcus faecium [13].
For the compound `CC(=O)Nc1ccc(S(N)(=O)=O)cc1`, in the data set on Enterococcus faecium [3], the minimal inhibitory concentration (MIC) is above 64 µg/mL.
As to `NS(=O)(=O)c1nnc(NCc2ccccc2)s1`, the minimal inhibitory concentration (MIC) in the data set on Enterococcus faecium [3] is above 64 µg/mL.
`CCNc1nnc(S(N)(=O)=O)s1` returned a minimum inhibitory concentration (MIC) in the data set on Enterococcus faecium [3] above 64 µg/mL.
With `CC1(C(=O)Nc2nnc(S(N)(=O)=O)s2)CCCCC1`, it took 0.25 µg/mL (≈ 0.821 µM) to inhibit growth against Enterococcus faecium [3] (MIC).
As to `NS(=O)(=O)c1nnc(NC(=O)CCc2ccccc2)s1`, the MIC against Enterococcus faecium [4] was 0.125 µg/mL (≈ 0.4 µM); with Enterococcus faecium [5] it was 0.125 µg/mL (≈ 0.4 µM); against Enterococcus faecium [6] it was 0.125 µg/mL (≈ 0.4 µM); against Enterococcus faecium [3], 0.06 µg/mL (≈ 0.192 µM); with Enterococcus faecium [7] it was 0.25 µg/mL (≈ 0.8 µM); in the data set on Enterococcus faecium [8] it was 0.5 µg/mL (≈ 1.6 µM). For the same compound, the MIC with Enterococcus faecalis [15] came out at 0.015 µg/mL (≈ 0.048 µM); with Enterococcus faecium [9], 0.25 µg/mL (≈ 0.8 µM); in the data set with Enterococcus faecium [10], 0.125 µg/mL (≈ 0.4 µM); in the data set with Enterococcus faecium [11], 0.25 µg/mL (≈ 0.8 µM); in the data set with Enterococcus faecalis [12], 0.125 µg/mL (≈ 0.4 µM); with Enterococcus faecium [13] it was 0.5 µg/mL (≈ 1.6 µM). Also, the inhibition result in the data set with Enterococcus faecium [1] was “Active”. In addition, in the data set on Enterococcus faecium [2], the inhibition result is “inactive”. Besides, in data set [14], the 50% cytotoxic concentration (CC50) at 2 h was above 128 µg/mL. Further, the Activity entry in the data set with Caco-2 is reported as “Non-Toxic”.
`CC(C)CC(=O)Nc1nnc(S(N)(=O)=O)s1`: the MIC stood at 0.5 µg/mL (≈ 1.89 µM) against Enterococcus faecium [4]; 0.125 µg/mL (≈ 0.473 µM) against Enterococcus faecium [5]; 0.25 µg/mL (≈ 0.946 µM) in the data set on Enterococcus faecium [6]; 0.125 µg/mL (≈ 0.473 µM) in the data set with Enterococcus faecium [3]; 0.125 µg/mL (≈ 0.473 µM) in the data set on Enterococcus faecium [7]; 0.25 µg/mL (≈ 0.946 µM) against Enterococcus faecium [8]. In addition, the minimum inhibitory concentration (MIC) turned out to be 0.5 µg/mL (≈ 1.89 µM) in the data set with Enterococcus faecalis [15]; 0.125 µg/mL (≈ 0.473 µM) with Enterococcus faecium [9]; 0.5 µg/mL (≈ 1.89 µM) in the data set with Enterococcus faecium [10]; 0.25 µg/mL (≈ 0.946 µM) against Enterococcus faecium [11]; 0.125 µg/mL (≈ 0.473 µM) in the data set with Enterococcus faecalis [12]; 0.125 µg/mL (≈ 0.473 µM) against Enterococcus faecium [13]. Besides, the outcome with Enterococcus faecalis [16] and with Enterococcus faecalis [17] was Active. Moreover, the CC50 at 2 h in data set [14] is above 128 µg/mL. The Activity entry with Caco-2 is “Non-Toxic”.
In the data set on Enterococcus faecium [3], `NS(=O)(=O)c1nnc(NC(=O)CN2CCCCC2)s1` registered a minimum inhibitory concentration (MIC) of 1 µg/mL (≈ 3.27 µM).
Turning to `CC(=O)Nc1nnc(S(C)(=O)=O)s1`, in the data set with Enterococcus faecium [3], the MIC was above 64 µg/mL.
Regarding `NS(=O)(=O)c1nnc(NC(=O)CCN2CCOCC2)s1`, the inhibition entry in the data set with Enterococcus faecium [1] was “Active”. In addition, the inhibition entry in the data set on Enterococcus faecium [2] was “inactive”. The compound further yielded a minimum inhibitory concentration (MIC) against Enterococcus faecium [3] of 2 µg/mL (≈ 6.22 µM).
